Reference: ChEMBL document CHEMBL3046255, “Moluccensins R-Y, limonoids from the seeds of a mangrove, Xylocarpus moluccensis” (2012)

Legend:
Assay type in all cases: functional
[1] = tested on: Brontispa longissima; assay: Insecticidal activity against third-instar larvae of Brontispa longissima assessed as mortality at 1 mg/mL after 9 days
[2] = tested on: Brontispa longissima; assay: Antifeedant activity against third-instar larvae of Brontispa longissima at 1 mg/mL after 48 hr by conventional leaf disk method
Summary of the method: (§1)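 Third-instar larvae exposed to test material at 1 mg/mL. Antifeedant rate is given as percent, mean ± SD, and is read after 24 h […] and 48 h […].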

[3] = tested on: Brontispa longissima; assay: Antifeedant activity against third-instar larvae of Brontispa longissima at 1 mg/mL after 24 hr by conventional leaf disk method; summary of the method: as §1
[4] = tested on: Brontispa longissima; assay: Antifeedant activity against third-instar larvae of Brontispa longissima after 24 hr by conventional leaf disk method
Summary of the method: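 Value is an AFC50: the concentration giving 50% antifeedant activity against third-instar larvae after 24 h exposure.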

`COC(=O)[C@H](O)[C@H]1C(C)(C)C(=O)[C@@H]2CC3=C4CC(=O)O[C@@H](c5ccoc5)[C@]4(C)CC[C@@H]3[C@@]1(C)C2=O` [6-HYDROXYMEXICANOLIDE] gave an Activity [1] of 20.7%, an Activity [2] of 69.3% and an Activity [3] of 76.6%.
`COC(=O)C[C@H]1C(C)(C)[C@H](OC(C)=O)[C@]2(O)CC3=C4CC(=O)O[C@@H](c5ccoc5)[C@]4(C)CC[C@@H]3[C@@]1(C)C2=O` [2-HYDROXYFISSINOLIDE] gave an Activity [1] of 34.4%, an AFC50 [4] of 94 µg/mL and an Activity [2] of 91.5%. For the same molecule, the Activity [3] was 93.7%.
In the case of `CCC(C)C(=O)O[C@H]1C(C)(C)[C@H]([C@@H](O)C(=O)OC)[C@]2(C)C(=O)[C@@]1(O)CC1=C3CC(=O)O[C@@H](c4ccoc4)[C@]3(C)CC[C@@H]12` (stereo partly drawn) [MOLUCCENSIN S], the Activity [1] is reported as 48.2%, the Activity [2] is reported as 44.1% and the Activity [3] is reported as 42.3%.
With `COC(=O)[C@H](O)[C@H]1C(C)(C)[C@H](OC(=O)C(C)C)[C@]2(O)CC3=C4CC(=O)O[C@@H](c5ccoc5)[C@]4(C)CC[C@@H]3[C@@]1(C)C2=O` [MOLUCCENSIN R] the Activity [1] was 17%, the Activity [2] was 62.1% and the Activity [3] was 69.6%.
